How the values were obtained:
[1] = Cytotoxicity against African green monkey Vero cells after 72 hrs by MTT assay; type: cell-based; conditions: chlorocebus sabaeus
Procedure, shortened: (§1)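 Vero or J-774A.1 cells (1 x 10^5 cells/mL) exposed to 7 concentrations starting from 400 µM for 72 h. MTT (5 mg/mL stock) then added for 2 h at 37°C. Formazan dissolved in DMSO; absorbance read at 544 nm. CC50 estimated per Huber & Koella; mean ± SD of two independent assays in duplicate.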

Leishmania donovani [2] = test: Antileishmanial activity against Leishmania donovani MHOM/IN/80/Dd8 amastigotes infected in mouse J774A.1 cells incubated for 72 hrs by luminometric analysis; type: functional, organism-based; conditions: MHOM/IN/80/Dd8, J774.A1, 72 h
Procedure, shortened: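 Macrophages seeded at 4 x 10^4/mL in RPMI-1640 with 10% FCS for 24 h, then infected with stationary-phase promastigotes (4 x 10^5/mL) for 24 h. Free parasites washed off. Compounds added as 7-point two-fold dilutions from 40 µM; 72 h at 37°C. Read-out was Steady Glo luminescence. IC50 from four-parameter Hill fit; two independent assays in duplicate.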

[3] = Cytotoxicity against mouse J774A.1 cells after 72 hrs by MTT assay; type: cell-based, J774.A1; procedure, shortened: as §1
[4] = (§2) Selectivity index, ratio of CC50 for African green monkey Vero cells to IC50 for Leishmania donovani MHOM/IN/80/Dd8 amastigotes infected in mouse J774A.1 cells; type: functional
Procedure, shortened: (§3)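 Ratio of Vero-cell MTT CC50 to IC50 against intracellular amastigotes, both measured in this work.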

Leishmania donovani [5] = test: Antileishmanial activity against amastigote stage of Leishmania donovani MHOM/IN/80/Dd8 infected in golden hamster at 40 mg/kg, ip administered for 5 days measured on day 7 of last dose by Geimsa staining method; type: functional, organism-based
Vero = test: as §2; type: functional; procedure, shortened: as §3
Leishmania donovani [6] = test: Potency index, ratio of IC50 for miltefosine to IC50 for test compound against Leishmania donovani MHOM/IN/80/Dd8 amastigotes infected in mouse J774A.1 cells; type: functional
Syrian golden hamster = test: Toxicity in golden hamster infected with amastigote stage of Leishmania donovani MHOM/IN/80/Dd8 assessed as abnormality in behaviour at 50 mg/kg/day, ip administered for 5 days; type: organism-based, Mesocricetus auratus; conditions: in vivo, 120 h
Leishmania donovani [7] = test: Antileishmanial activity against amastigote stage of Leishmania donovani MHOM/IN/80/Dd8 infected in golden hamster at 50 mg/kg/day, ip administered for 5 days measured on day 7 of last dose by Geimsa staining method; type: functional; conditions: MHOM/IN/80/Dd8, ip
Procedure, shortened: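 Inbred golden hamsters (40–45 g) infected intracardially with 1x10^7 amastigotes; only animals with +1 infection at 15-day spleen biopsy used. Five to six per group. Aqueous compound given ip at 50 mg/kg/day for 5 days, starting 2 days after biopsy. Splenic biopsy on day 7 after last dose, Giemsa-stained. Percent inhibition by formula relative to initial and untreated-control counts; pooled from at least two experiments.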

[8] = AUC(last) in Sprague-Dawley rat at 5 mg/kg, iv after 0.083 to 48 hrs by RP-HPLC analysis; type: ADME, organism-based; set-up: dose 5 mg/kg, route intravenous, time 0 - last; conditions: in vivo
Procedure, shortened: (§4)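 Male Sprague-Dawley rats (250 ± 25 g), conscious, given a single 5 mg/kg dose into the femoral vein. The dose was a 10 mg/ml solution in DMSO/ethanol/tween 80/propylene glycol (10:20:2:48) with normal saline. Blood taken 0.083–48 h; serum read by isocratic RP-HPLC (C18, ammonium acetate 0.01M:acetonitrile 35:65), LLOQ 25 ng/ml. n=3; noncompartmental analysis.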

[9] = Oral availability in Sprague-Dawley rat at 50 mg/kg via gavage after 0.5 to 48 hrs by RP-HPLC analysis; type: ADME, organism-based; conditions: in vivo
Procedure, shortened: (§5)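 Single 50 mg/kg oral gavage dose to conscious male Sprague-Dawley rats (250 ± 25 g) after a 12–16 h overnight fast. Blood drawn at 0.5–48 h; serum separated and held at -80°C. Quantified by isocratic RP-HPLC (C18; 0.01M ammonium acetate/acetonitrile 35:65), LLOQ 25 ng/ml. Three rats; parameters derived noncompartmentally from mean serum concentrations.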

[10] = Tmax in Sprague-Dawley rat at 5 mg/kg, iv by RP-HPLC analysis; type: ADME, organism-based; conditions: in vivo; procedure, shortened: as §4
Leishmania donovani [11] = test: Antileishmanial activity against promastigote stage of Leishmania donovani MHOM/IN/80/Dd8 assessed as apoptotic cells at IC50 after 12 hrs by annexin V-FITC/propidium iodide double staining-based flow cytometric analysis; type: functional
Leishmania donovani [12] = test: Antileishmanial activity against promastigote stage of Leishmania donovani MHOM/IN/80/Dd8 assessed as apoptotic cells at IC50 after 72 hrs by annexin V-FITC/propidium iodide double staining-based flow cytometric analysis; type: functional
[13] = Mean residence time in Sprague-Dawley rat at 5 mg/kg, iv by RP-HPLC analysis; type: ADME, organism-based; conditions: in vivo; procedure, shortened: as §4
[14] = Clearance in Sprague-Dawley rat at 5 mg/kg, iv after 0.083 to 48 hrs by RP-HPLC analysis; type: ADME, organism-based; conditions: in vivo; procedure, shortened: as §4
[15] = Clearance in Sprague-Dawley rat at 50 mg/kg administered as single dose via oral gavage after 0.5 to 48 hrs by RP-HPLC analysis; type: ADME, organism-based; conditions: in vivo; procedure, shortened: as §5
[16] = Mean residence time in Sprague-Dawley rat at 50 mg/kg administered as single dose via oral gavage by RP-HPLC analysis; type: ADME, organism-based; conditions: in vivo; procedure, shortened: as §5
[17] = Cmax in Sprague-Dawley rat at 50 mg/kg administered as single dose via oral gavage after 0.5 to 48 hrs by RP-HPLC analysis; type: ADME, organism-based; set-up: dose 50 mg/kg, route oral; conditions: in vivo; procedure, shortened: as §5
Leishmania donovani [18] = test: Antileishmanial activity against promastigote stage of Leishmania donovani MHOM/IN/80/Dd8 assessed as apoptotic cells at IC50 after 48 hrs by annexin V-FITC/propidium iodide double staining-based flow cytometric analysis; type: functional
[19] = Tmax in Sprague-Dawley rat at 50 mg/kg administered as single dose via oral gavage by RP-HPLC analysis; type: ADME, organism-based; conditions: in vivo; procedure, shortened: as §5
[20] = Cmax in Sprague-Dawley rat at 5 mg/kg, iv after 0.083 to 48 hrs by RP-HPLC analysis; type: ADME, organism-based; set-up: dose 5 mg/kg, route intravenous; conditions: in vivo; procedure, shortened: as §4
[21] = AUC(last) in Sprague-Dawley rat at 50 mg/kg administered as single dose via oral gavage after 0.5 to 48 hrs by RP-HPLC analysis; type: ADME, organism-based; set-up: dose 50 mg/kg, time 0 - last, route oral; conditions: in vivo; procedure, shortened: as §5
[22] = Volume of distribution at steady state in Sprague-Dawley rat at 5 mg/kg, iv after 0.083 to 48 hrs by RP-HPLC analysis; type: ADME, organism-based; conditions: in vivo, read-out: Vdss; procedure, shortened: as §4
Leishmania donovani [23] = test: Antileishmanial activity against promastigote stage of Leishmania donovani MHOM/IN/80/Dd8 assessed as apoptotic cells at IC50 after 24 hrs by annexin V-FITC/propidium iodide double staining-based flow cytometric analysis; type: functional
Rattus norvegicus = test: Volume of distribution at steady state in Sprague-Dawley rat at 50 mg/kg administered as single dose via oral gavage after 0.5 to 48 hrs by RP-HPLC analysis; type: ADME, organism-based; conditions: in vivo; procedure, shortened: as §5
Leishmania donovani [24] = test: Antileishmanial activity against amastigote stage of Leishmania donovani MHOM/IN/80/Dd8 infected in golden hamster at 30 mg/kg, po administered for 5 days measured on day 7 of last dose by Geimsa staining method; type: functional; conditions: MHOM/IN/80/Dd8, po
Procedure, shortened: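 Golden hamsters (inbred, either sex, 40–45 g) were infected intracardially with 1x 10^7 L. donovani amastigotes. Spleen biopsy at day 15; animals with +1 infection (5–10 amastigotes/100 spleen cell nuclei) were used, 5–6 per group. Dosing started 2 days after biopsy and ran 5 consecutive days. Day-7 post-treatment splenic amastigotes were counted by Giemsa stain; percent inhibition was computed against initial and untreated-control counts.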

Molecule | CC50 at 72 h [1] | IC50 (Leishmania donovani [2]) | CC50 at 72 h [3] | Ratio CC50/IC50 [4] | other results
CC(C)(C)NC(=O)C(c1ccc(Cl)cc1)N(CC(=O)NCCO)C(=O)c1cc2ccccc2[nH]1 (stereo not given) | 226 µM | > 40 µM | 239 µM | <5 | 
COc1ccc(CNC(=O)CN(C(=O)c2ccc[nH]2)C(C(=O)NC(C)(C)C)c2cc(OC)c(OC)c(OC)c2)cc1 (stereo not given) | 73 µM | 14.5 µM | 62.4 µM | 5 | 
COc1ccc(C(C(=O)NC(C)(C)C)N(CC(=O)NCc2ccncc2)C(=O)c2cc3ccccc3[nH]2)cc1 (stereo not given) | 109 µM | 1.4 µM | 47.9 µM | 78 | 
Sodium stibo-gluconate |  |  |  |  | inhibition (Leishmania donovani [5]): 86.9%; Ratio CC50/IC50 (Vero): > 7
CC(C)(C)NC(=O)C(c1ccc(Cl)cc1)N(CC(=O)NCc1ccc(Cl)c(Cl)c1)C(=O)c1cc2ccccc2[nH]1 (stereo not given) | 52.2 µM | 7.5 µM | 19.2 µM | 7 | 
COc1cccc(CNC(=O)CN(C(=O)c2cc3ccccc3[nH]2)C(C(=O)NC(C)(C)C)c2ccc(Cl)cc2)c1 (stereo not given) | > 400 µM | 1.9 µM | 42.5 µM | >210 | 
COc1ccc(CNC(=O)CN(C(=O)c2cc3ccccc3[nH]2)C(C(=O)NC(C)(C)C)c2ccc(OC)cc2)cc1 (stereo not given) | > 400 µM | 0.6 µM | 145 µM | >666 | Ratio IC50 (Leishmania donovani [6]): 14; Activity (Syrian golden hamster): Non-toxic; inhibition in vivo at 50 mg/kg/day (Leishmania donovani [7]): 63.4%
CC(C)(C)NC(=O)C(c1ccc(Cl)cc1)N(CC(=O)NCCCN1CCOCC1)C(=O)c1cc2ccccc2[nH]1 (stereo not given) | 212 µM | 2.1 µM | 198 µM | 101 | Ratio IC50 (Leishmania donovani [6]): 4
CC(C)(C)NC(=O)C(c1ccc(Cl)cc1)N(CC(=O)NCc1ccncc1)C(=O)c1cc2ccccc2[nH]1 (stereo not given) | > 400 µM | 6.4 µM | 129 µM | >62 | 
CC(C)(C)NC(=O)C(c1ccc(Br)cc1)N(CC(=O)NCCCN1CCOCC1)C(=O)c1cc2ccccc2[nH]1 (stereo not given) | > 400 µM | 1 µM | 147 µM | >400 | Activity (Syrian golden hamster): Non-toxic; inhibition in vivo at 50 mg/kg/day (Leishmania donovani [7]): 63.5%
COc1ccc(CNC(=O)CN(C(=O)c2cc3ccccc3[nH]2)C(C(=O)NC(C)(C)CC(C)(C)C)c2ccc(Cl)cc2)cc1 (stereo not given) | > 400 µM | 3.1 µM | 51.2 µM | >129 | 
COc1ccc(CNC(=O)CN(C(=O)c2cc3ccccc3[nH]2)C(C(=O)NC(C)(C)C)c2ccc(Cl)cc2)cc1 (stereo not given) | 146 µM | 1.2 µM | 140 µM | 121 | AUC(0-t) [8]: 7790 ng·h/mL; bioavailability [9]: 34.9%; Ratio IC50 (Leishmania donovani [6]): 7; Tmax [10]: 4.98 min; Activity (Leishmania donovani [11]): 49.1%; Activity (Syrian golden hamster): Non-toxic; Activity (Leishmania donovani [12]): 79.07%; MRT [13]: 7.4 h; clearance [14]: 10 mL/min/kg; CL/F [15]: 25 mL/min/kg; MRT [16]: 8.5 h; Cmax [17]: 1590 ng/mL; Activity (Leishmania donovani [18]): 73.3%; Tmax [19]: 1 h; Cmax [20]: 1390 ng/mL; inhibition in vivo at 50 mg/kg/day (Leishmania donovani [7]): 70%; AUC(0-t) [21]: 27200 ng·h/mL; Vd [22]: 4.4 L/kg; Activity (Leishmania donovani [23]): 56.17%; Vdss (Rattus norvegicus): 12.8 L/kg
CC(C)(C)NC(=O)C(c1ccc(Cl)cc1)N(CC(=O)NCc1ccc(Cl)cc1)C(=O)c1cc2ccccc2[nH]1 (stereo not given) | > 400 µM | 10.9 µM | 143 µM | >36 | 
COc1cc(C(C(=O)NC(C)(C)C)N(CC(=O)NCc2ccc(Cl)c(Cl)c2)C(=O)c2cc3ccccc3[nH]2)cc(OC)c1OC (stereo not given) | 72.9 µM | 6.3 µM | 61.4 µM | 11 | 
COc1ccc(C(C(=O)NC(C)(C)C)N(CC(=O)NCc2ccc(Cl)cc2)C(=O)c2cc3ccccc3[nH]2)cc1 (stereo not given) | 400 µM | 7.5 µM | 123 µM | 53 | 
CC(C)(C)NC(=O)C(c1ccc(Cl)cc1)N(CC(=O)NCc1ccccc1)C(=O)c1cc2ccccc2[nH]1 (stereo not given) | 248 µM | 8.8 µM | 152 µM | 28 | 
COc1ccc(CNC(=O)CN(C(=O)c2cc3ccccc3[nH]2)C(C(=O)NC(C)(C)C)c2cc(OC)c(OC)c(OC)c2)cc1 (stereo not given) | 70.3 µM | 9.2 µM | 53.6 µM | 7 | 
COc1ccc(CNC(=O)CN(C(=O)c2cc3ccccc3[nH]2)C(C(=O)NC(C)(C)C)c2ccc(Br)cc2)cc1 (stereo not given) | > 400 µM | 1.5 µM | 135 µM | >266 | 
COc1cc(C(C(=O)NC(C)(C)C)N(CC(=O)NCc2ccccc2)C(=O)c2cc3ccccc3[nH]2)cc(OC)c1OC (stereo not given) | 176 µM | > 40 µM | 66.8 µM | <4 | 
CCCCCCCCCCCCCCCCOP(=O)([O-])OCC[N+](C)(C)C [MILTEFOSINE] |  | 8.4 µM | 14.3 µM | 6 | Activity (Syrian golden hamster): Non-toxic; inhibition in vivo at 30 mg/kg (Leishmania donovani [24]): 98.1%

From ChEMBL document CHEMBL3763111, “Identification of a diverse indole-2-carboxamides as a potent antileishmanial chemotypes” (Eur J Med Chem, 2016)
